In ChEMBL document CHEMBL1147340, “1H- and 13C-nmr assignments of phyllanthin and hypophyllanthin: lignans that enhance cytotoxic responses with cultured multidrug-resistant cells” (J Nat Prod, 1993):
Values after ≈ are worked out from the molar mass of the structure shown. Blank lines part the entries; values can stand above or below the compound they belong to.

Assays:
ZR-75-1 = assay: Cytotoxicity against human ZR-75-1 cells after 2 to 4 days by SRB assay; assay type: functional; details: read-out: ED50 (the source's name)
Procedure, shortened: (§1)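 Test compounds in 10% DMSO added to cell suspensions and incubated 2–4 days at 37° (100% humidity, 5% CO2). Cells fixed with cold 50% TCA for 1 h at 4°, stained with sulforhodamine B, washed with 1% HOAc and solubilized in 10 mM Tris base. OD read at 515 nm; percent growth calculated relative to controls. Top concentration tested 20 μg/ml.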

Col2 = assay: Cytotoxicity against human Col2 cells after 2 to 4 days by SRB assay; assay type: functional; details: read-out: ED50 (the source's name); procedure, shortened: as §1
[1] = Cytotoxicity against human LUC1 cells after 2 to 4 days by SRB assay; assay type: functional; details: read-out: ED50 (the source's name); procedure, shortened: as §1
SK-MEL-2 = assay: Cytotoxicity against human SK-MEL-2 cells after 2 to 4 days by SRB assay; assay type: functional; details: read-out: ED50 (the source's name); procedure, shortened: as §1
LNCaP = assay: Cytotoxicity against human LNCAP cells after 2 to 4 days by SRB assay; assay type: functional; details: read-out: ED50 (the source's name); procedure, shortened: as §1
[2] = Cytotoxicity against human BCA1 cells after 2 to 4 days by SRB assay; assay type: functional; details: read-out: ED50 (the source's name); procedure, shortened: as §1
[3] = Cytotoxicity against drug-sensitive human KB3 cells after 2 to 4 days by SRB assay; assay type: functional; details: read-out: ED50 (the source's name); procedure, shortened: as §1
P388 = assay: Cytotoxicity against mouse P388 cells after 2 to 4 days by SRB assay; assay type: functional; details: read-out: ED50 (the source's name); procedure, shortened: as §1
[4] = Cytotoxicity against multidrug-resistant human KBV1 cells after 2 to 4 days by SRB assay in absence of vinblastine; assay type: functional; details: KB-V1, read-out: ED50 (the source's name)
Procedure, shortened: (§2)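 SRB growth assay on KB-V1 cells (compounds in 10% DMSO, 2–4 days at 37°, 5% CO2, TCA fixation, OD 515 nm, percent growth versus controls). Cells were given a range of compound concentrations, either alone or together with 1 μg/ml vinblastine.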

[5] = Cytotoxicity against multidrug-resistant human KBV1 cells after 2 to 4 days by SRB assay in presence of vinblastine; assay type: functional; details: KB-V1, read-out: ED50 (the source's name); procedure, shortened: as §2
A-431 = assay: Cytotoxicity against human A431 cells after 2 to 4 days by SRB assay; assay type: functional; details: read-out: ED50 (the source's name); procedure, shortened: as §1
[6] = (§3) Displacement of [3H]vinblastine from p-glycoprotein in multidrug-resistant human KBV1 cell membrane vesicles by liquid scintillation counting; assay type: cell membranes
Procedure, shortened: (§4)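 Membrane vesicles were made from KB-V1 cells by homogenization, a 35% sucrose cushion and 100,000 × g pelleting. Incubated 20 min at room temperature, then filtered onto BSA-prewashed glass fiber. Nonspecific binding taken with 1 mM unlabeled vinblastine. Read by scintillation counting and expressed as percent.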

[7] = Cytotoxicity against multidrug-resistant human KBV1 cells at 1 ug/mL after 2 to 4 days by SRB assay in presence of vinblastine; assay type: functional; details: KB-V1, read-out: ED50 (the source's name)
KBV1 = assay: as §3; assay type: cell membranes; procedure, shortened: as §4

IC50 [6]: > 160 µg/mL
SMILES: COC[C@@H]1Cc2cc(OC)c3c(c2[C@H](c2ccc(OC)c(OC)c2)[C@H]1COC)OCO3 [HYPOPHYLLANTHIN]
EC50 (ZR-75-1): > 20 µg/mL | EC50 (Col2): > 20 µg/mL | EC50 [1]: > 20 µg/mL | EC50 (SK-MEL-2): > 20 µg/mL | EC50 (LNCaP): > 20 µg/mL | EC50 [2]: > 20 µg/mL | EC50 [3]: > 20 µg/mL | EC50 (P388): > 20 µg/mL | EC50 [4]: > 20 µg/mL | EC50 [5]: 3.8 µg/mL | EC50 (A-431): > 20 µg/mL

IC50 [6]: 28 µg/mL (≈ 66.9 µM)
SMILES: COC[C@H](Cc1ccc(OC)c(OC)c1)[C@H](COC)Cc1ccc(OC)c(OC)c1 [PHYLLANTHIN]
EC50 (ZR-75-1): > 20 µg/mL | EC50 (Col2): > 20 µg/mL | EC50 [1]: > 20 µg/mL | EC50 (SK-MEL-2): > 20 µg/mL | EC50 (LNCaP): > 20 µg/mL | EC50 [2]: > 20 µg/mL | EC50 [7]: 2.1 µg/mL | EC50 [3]: > 20 µg/mL | EC50 (P388): > 20 µg/mL | EC50 [4]: 9 µg/mL (≈ 21.5 µM) | EC50 (A-431): > 20 µg/mL | ED50 (KBV1): Dose-dependent effect
